Assay results reported in ChEMBL document CHEMBL1126868, “Inhibitors of blood platelet cAMP phosphodiesterase. 4. Structural variation of the side-chain terminus of water-soluble 1,3-dihydro-2H-imidazo[4,5-b]quinolin-2-one derivatives” (J Med Chem, 1993).

Experiments:
[1] = Aqueous solubility; assay type: physicochemical; settings: read-out: S
Summary of the method: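 A 10-mg sample was placed in 0.5 mL water and diluted stepwise up to 10 mL, or until it dissolved. Solubility is reported in mg/mL.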

Homo sapiens [2] = organism: Homo sapiens; assay: Inhibition of human platelet aggregation induced by ADP after 3 min incubation with platelet rich plasma; assay type: functional; settings: 0.05 h
Summary of the method: (§1)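 Human platelet-rich plasma was preincubated with drug for 3 min (standard) or 15 min, then aggregation was induced with 5.86 μM ADP. Aggregation at a range of drug concentrations was compared with vehicle-treated controls, and IC50 was taken from dose-response curves. Values are single, duplicate or triplicate (with SD) determinations.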

[3] = % metabolized in monkey S-9 after 2 hours (10 ug/ml); assay type: ADME; settings: simiiformes, monkey S-9 fraction; read-out: Activity
Summary of the method: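 Monkey liver homogenised at 0 °C in 3 volumes isotonic KCl (0.05 M phosphate, pH 7.4), spun 9000g 30 min to give S-9. Triplicate incubations at 37 °C for 2 h with cofactor mix (glucose-6-phosphate, NADP, nicotinamide, MgCl2), final drug 1 or 10 μg/mL. Parent measured by fluorescence HPLC after MeOH protein precipitation; % metabolized = 100% minus % remaining at 2 h versus t=0.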

[4] = half-life (t1/2 min); assay type: ADME
Summary of the method: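 Same monkey liver S-9 incubation (37 °C, final drug 1 or 10 μg/mL, triplicate). Aliquots taken at 0, 15, 30, 60, 90 and 120 min, quenched with MeOH and analysed for parent by fluorescence HPLC peak height. Half-life = ln 2 divided by the slope of a least-squares linear regression of peak height against time.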

Homo sapiens [5] = organism: Homo sapiens; assay: Inhibition of human platelet aggregation induced by ADP after 15 min incubation with platelet rich plasma; assay type: functional; settings: 0.25 h; summary of the method: as §1
Phosphodiesterase 3 = Phosphodiesterase 3 (Homo sapiens, UniProt Q14432+Q13370); assay: Inhibition of human platelet aggregation cAMP PDE in vitro; assay type: functional
Summary of the method: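 Human platelet cAMP PDE assay run as in an earlier protocol, except that the [3H]adenosine product was resolved on DEAE Sephadex. Values are means of duplicate (deviation under 50% of mean) or triplicate determinations.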

SMILES: CCOC(=O)N1CCC(S(=O)(=O)CCCOc2ccc3[nH]c4nc(O)nc-4cc3c2)CC1
- solubility [1]: < 1000 µg/mL
- IC50 (Homo sapiens [2]): 650 nM

SMILES: CCOC(=O)N1CCC(n2nnnc2CCCCOc2ccc3[nH]c4nc(O)nc-4cc3c2)CC1
- solubility [1]: < 1000 µg/mL
- IC50 (Homo sapiens [2]): 100 nM

SMILES: CCOC(=O)N1CCC(S(=O)(=O)CCCCOc2ccc3[nH]c4nc(O)nc-4cc3c2)CC1
- solubility [1]: < 1000 µg/mL
- IC50 (Homo sapiens [2]): 410 nM

SMILES: CCOC(=O)N1CCC(n2nnnc2CCCOc2ccc3[nH]c4nc(O)nc-4cc3c2)CC1
- solubility [1]: < 1000 µg/mL
- IC50 (Homo sapiens [2]): 420 nM

SMILES: Cl.O=C(NCCCOc1ccc2[nH]c3nc(O)nc-3cc2c1)N1CCN(CC2CCCCCC2)CC1
- solubility [1]: 2000 µg/mL
- IC50 (Homo sapiens [2]): 54 nM

SMILES: Cl.O=S(=O)(CCCCOc1ccc2[nH]c3nc(O)nc-3cc2c1)C1CCN(CC2CCCCC2)CC1
- solubility [1]: 2000 µg/mL
- IC50 (Homo sapiens [2]): 30 nM

SMILES: Cl.O=C(NCCCOc1ccc2[nH]c3nc(O)nc-3cc2c1)N1CCN(CC2CCCC2)CC1
- solubility [1]: 700 µg/mL
- IC50 (Homo sapiens [2]): 94 nM

SMILES: Cl.O=S(=O)(CCCOc1ccc2[nH]c3nc(O)nc-3cc2c1)C1CCN(CC2CCCCO2)CC1 (stereo not given)
- solubility [1]: > 10000 µg/mL
- IC50 (Homo sapiens [2]): 34 nM

SMILES: Cl.Oc1nc2cc3cc(OCCCc4nnnn4C4CCN(CC5CCCC5)CC4)ccc3[nH]c-2n1
- solubility [1]: 3000 µg/mL
- IC50 (Homo sapiens [2]): 9 nM

SMILES: Cl.O=S(=O)(CCCOc1ccc2[nH]c3nc(O)nc-3cc2c1)C1CCN(CCc2ccccc2)CC1
- solubility [1]: < 5000 µg/mL
- IC50 (Homo sapiens [2]): 130 nM

SMILES: Cl.O=S(=O)(CCCOc1ccc2[nH]c3nc(O)nc-3cc2c1)C1CCN(Cc2cccc(C(F)(F)F)c2)CC1
- solubility [1]: < 5000 µg/mL
- IC50 (Homo sapiens [2]): 38 nM

SMILES: Cl.O=S(=O)(CCCCOc1ccc2[nH]c3nc(O)nc-3cc2c1)C1CCN(Cc2ccc(F)cc2)CC1
- solubility [1]: 2000 µg/mL
- IC50 (Homo sapiens [2]): 67 nM

SMILES: Cl.Oc1nc2cc3cc(OCCCc4nnnn4C4CCN(CC5CCCCCC5)CC4)ccc3[nH]c-2n1
- solubility [1]: 1000 µg/mL
- IC50 (Homo sapiens [2]): 17 nM

SMILES: Cl.O=S(=O)(CCCOc1ccc2[nH]c3nc(O)nc-3cc2c1)N1CCN(CCc2ccccc2)CC1
- solubility [1]: < 10000 µg/mL
- IC50 (Homo sapiens [2]): 1040 nM

SMILES: Cl.Oc1nc2cc3cc(OCCCCc4nnnn4C4CCN(Cc5ccccc5)CC4)ccc3[nH]c-2n1
- solubility [1]: > 5000 µg/mL
- IC50 (Homo sapiens [2]): 31 nM

SMILES: CCC(CC)CN1CCC(n2nnnc2CCCCOc2ccc3[nH]c4nc(O)nc-4cc3c2)CC1.Cl
- solubility [1]: > 5000 µg/mL
- IC50 (Homo sapiens [2]): 12 nM

SMILES: Cl.Oc1nc2cc3cc(OCCCCc4nnnn4C4CCN(Cc5ccc(F)cc5)CC4)ccc3[nH]c-2n1
- solubility [1]: > 5000 µg/mL
- IC50 (Homo sapiens [2]): 51 nM

SMILES: CCCC(CCC)CN1CCC(n2nnnc2CCCOc2ccc3[nH]c4nc(O)nc-4cc3c2)CC1.Cl
- solubility [1]: 2000 µg/mL
- IC50 (Homo sapiens [2]): 82 nM

SMILES: CC(C)CN1CCC(n2nnnc2CCCCOc2ccc3[nH]c4nc(O)nc-4cc3c2)CC1.Cl
- solubility [1]: > 10000 µg/mL
- IC50 (Homo sapiens [2]): 9 nM

SMILES: Cl.O=S(=O)(CCCOc1ccc2[nH]c3nc(O)nc-3cc2c1)C1CCN(CCC2CCCCC2)CC1
- solubility [1]: < 5000 µg/mL
- IC50 (Homo sapiens [2]): 48 nM

SMILES: Cl.Oc1nc2cc3cc(OCCCCc4nnnn4C4CCNCC4)ccc3[nH]c-2n1
- solubility [1]: 5000 µg/mL
- IC50 (Homo sapiens [2]): 5330 nM

SMILES: Cl.Oc1nc2cc3cc(OCCCc4nnnn4C4CCNCC4)ccc3[nH]c-2n1
- solubility [1]: > 20000 µg/mL
- IC50 (Homo sapiens [2]): 11600 nM

SMILES: CCC(CC)CN1CCC(S(=O)(=O)CCCCOc2ccc3[nH]c4nc(O)nc-4cc3c2)CC1.Cl
- solubility [1]: 5000 µg/mL
- IC50 (Homo sapiens [2]): 21 nM

SMILES: Cl.Oc1nc2cc3cc(OCCCc4nnnn4C4CCN(CCc5ccccc5)CC4)ccc3[nH]c-2n1
- solubility [1]: < 5000 µg/mL
- IC50 (Homo sapiens [2]): 83 nM

SMILES: Cl.O=C(NCCCOc1ccc2[nH]c3nc(O)nc-3cc2c1)N1CCN(CCC2CCCCC2)CC1
- solubility [1]: 500 µg/mL
- IC50 (Homo sapiens [2]): 72 nM

SMILES: Cl.O=C(NCCCOc1ccc2[nH]c3nc(O)nc-3cc2c1)N1CCN(Cc2cccs2)CC1
- solubility [1]: > 10000 µg/mL
- IC50 (Homo sapiens [2]): 160 nM

SMILES: Cl.Oc1nc2cc3cc(OCCCCc4nnnn4C4CCN(CC5CCCCC5)CC4)ccc3[nH]c-2n1
- solubility [1]: > 5000 µg/mL
- IC50 (Homo sapiens [2]): 20 nM

SMILES: Cl.O=C(NCCCOc1ccc2[nH]c3nc(O)nc-3cc2c1)N1CCN(c2ncccn2)CC1
- solubility [1]: 100 µg/mL
- IC50 (Homo sapiens [2]): 320 nM

SMILES: Cl.O=C(NCCCOc1ccc2[nH]c3nc(O)nc-3cc2c1)N1CCN(CC2CCCCO2)CC1 (stereo not given)
- solubility [1]: > 20000 µg/mL
- IC50 (Homo sapiens [2]): 160 nM

SMILES: Cl.O=C(NCCCOc1ccc2[nH]c3nc(O)nc-3cc2c1)N1CCN(CCc2ccccc2)CC1
- solubility [1]: 250 µg/mL
- IC50 (Homo sapiens [2]): 300 nM

SMILES: Cl.O=C(NCCCOc1ccc2[nH]c3nc(O)nc-3cc2c1)N1CCN(Cc2ccsc2)CC1
- solubility [1]: 3000 µg/mL
- IC50 (Homo sapiens [2]): 280 nM

SMILES: Cl.O=C(NCCCOc1ccc2[nH]c3nc(O)nc-3cc2c1)N1CCNCC1
- solubility [1]: > 20000 µg/mL
- IC50 (Homo sapiens [2]): 8150 nM

SMILES: Cl.O=S(=O)(CCCOc1ccc2[nH]c3nc(O)nc-3cc2c1)N1CCN(CCC2CCCCC2)CC1
- solubility [1]: < 5000 µg/mL
- IC50 (Homo sapiens [2]): 2040 nM

SMILES: Cl.O=C(NCCCOc1ccc2[nH]c3nc(O)nc-3cc2c1)N1CCN(c2ccccn2)CC1
- solubility [1]: 500 µg/mL
- IC50 (Homo sapiens [2]): 690 nM

SMILES: Cl.O=S(=O)(CCCOc1ccc2[nH]c3nc(O)nc-3cc2c1)C1CCNCC1
- solubility [1]: > 10000 µg/mL
- IC50 (Homo sapiens [2]): > 66000 nM

SMILES: CCC(CC)CN1CCN(S(=O)(=O)CCCOc2ccc3[nH]c4nc(O)nc-4cc3c2)CC1.Cl
- metabolised at 2 h, 10 ug/ml [3]: 38.8%
- solubility [1]: > 10000 µg/mL
- half-life [4]: 2.87 h
- IC50 (Homo sapiens [2]): 160 nM
- IC50 (Homo sapiens [5]): 40 nM
- IC50 (Phosphodiesterase 3): 5.14 nM

SMILES: Cl.O=S(=O)(CCCCOc1ccc2[nH]c3nc(O)nc-3cc2c1)C1CCNCC1
- solubility [1]: > 10000 µg/mL
- IC50 (Homo sapiens [2]): 14800 nM

SMILES: CCCC(CCC)CN1CCN(C(=O)NCCCOc2ccc3[nH]c4nc(O)nc-4cc3c2)CC1.Cl
- solubility [1]: 500 µg/mL
- IC50 (Homo sapiens [2]): 130 nM

SMILES: Cl.O=C(NCCCOc1ccc2[nH]c3nc(O)nc-3cc2c1)N1CCC(N2CCCCC2)CC1
- solubility [1]: > 20000 µg/mL
- IC50 (Homo sapiens [2]): 9860 nM

SMILES: Cl.O=S(=O)(CCCOc1ccc2[nH]c3nc(O)nc-3cc2c1)N1CCN(c2nc3ccccc3o2)CC1
- solubility [1]: > 20000 µg/mL
- IC50 (Homo sapiens [2]): 2410 nM

SMILES: CC(C)CN1CCN(C(=O)NCCCOc2ccc3[nH]c4nc(O)nc-4cc3c2)CC1.Cl
- solubility [1]: > 20000 µg/mL
- IC50 (Homo sapiens [2]): 180 nM

SMILES: Cl.O=S(=O)(CCCOc1ccc2[nH]c3nc(O)nc-3cc2c1)N1CCN(c2nc3ccccc3s2)CC1
- solubility [1]: 1000 µg/mL
- IC50 (Homo sapiens [2]): 4880 nM

SMILES: COc1ccc(CN2CCN(S(=O)(=O)CCCOc3ccc4[nH]c5nc(O)nc-5cc4c3)CC2)cc1.Cl
- solubility [1]: > 20000 µg/mL
- IC50 (Homo sapiens [2]): 460 nM

SMILES: CC(C)CN1CCC(n2nnnc2CCCOc2ccc3[nH]c4nc(O)nc-4cc3c2)CC1.Cl
- solubility [1]: > 10000 µg/mL
- IC50 (Homo sapiens [2]): 9.4 nM

SMILES: CCCC(CCC)CN1CCC(S(=O)(=O)CCCOc2ccc3[nH]c4nc(O)nc-4cc3c2)CC1.Cl
- solubility [1]: 1000 µg/mL
- IC50 (Homo sapiens [2]): 230 nM

SMILES: Cl.Oc1nc2cc3cc(OCCCc4nnnn4C4CCN(CC5CCCCO5)CC4)ccc3[nH]c-2n1 (stereo not given)
- solubility [1]: > 10000 µg/mL
- IC50 (Homo sapiens [2]): 71 nM

SMILES: Cl.O=S(=O)(CCCCOc1ccc2[nH]c3nc(O)nc-3cc2c1)C1CCN(Cc2ccccc2)CC1
- solubility [1]: 5000 µg/mL
- IC50 (Homo sapiens [2]): 42 nM

SMILES: CC(C)CN1CCC(S(=O)(=O)CCCOc2ccc3[nH]c4nc(O)nc-4cc3c2)CC1.Cl
- solubility [1]: > 10000 µg/mL
- IC50 (Homo sapiens [2]): 27 nM

SMILES: Cl.O=S(=O)(CCCOc1ccc2[nH]c3nc(O)nc-3cc2c1)N1CCN(Cc2cccc(C(F)(F)F)c2)CC1
- solubility [1]: 2000 µg/mL
- IC50 (Homo sapiens [2]): 320 nM

SMILES: Cl.O=S(=O)(CCCOc1ccc2[nH]c3nc(O)nc-3cc2c1)N1CCNCC1
- solubility [1]: > 20000 µg/mL
- IC50 (Homo sapiens [2]): 15500 nM

SMILES: Cl.Cl.O=C(NCCCOc1ccc2[nH]c3nc(O)nc-3cc2c1)N1CCN(Cc2ccc(Cl)cc2)CC1
- solubility [1]: 200 µg/mL
- IC50 (Homo sapiens [2]): 290 nM

SMILES: Cl.Cl.O=S(=O)(CCCOc1ccc2[nH]c3nc(O)nc-3cc2c1)N1CCN(Cc2ccc(Cl)cc2)CC1
- solubility [1]: > 20000 µg/mL
- IC50 (Homo sapiens [2]): 530 nM

SMILES: O=CN1CCN(S(=O)(=O)CCCOc2ccc3[nH]c4nc(O)nc-4cc3c2)CC1
- solubility [1]: < 1000 µg/mL
- IC50 (Homo sapiens [2]): 13000 nM
